Experimental data: ChEMBL document CHEMBL5365542, “Difluoromethyl-1,3,4-oxadiazoles Are Selective, Mechanism-Based, and Essentially Irreversible Inhibitors of Histone Deacetylase 6” (J Med Chem, 2023)
Active and inactive are the calls of the source. The rule behind the calls is not given here.

Key:
[1] = target: Histone deacetylase 2 (Homo sapiens) (UniProt Q92769); test: Inhibition of C-terminal 6His-tagged human recombinant HDAC2 (1 to 488 residues) expressed in Sf9 insect cells using Z-Lys(Ac)-AMC as fluorogenic substrate at 10 uM preincubated for 60 mins followed by substrate addition and measured after 90 mins by microplate reader analysis relative to control; settings: time 150.0 min
Summary of the method: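 Human recombinant enzyme was preincubated with 3-fold inhibitor dilutions for 60 min at 25 °C in Tris-HCl pH 8.0 buffer with BSA. ZMAL (75 μM solution) was then added, and the mix was incubated 90 min at 37 °C (max 1% DMSO). Trypsin was added for 30 min at 37 °C, and fluorescence was read at ex 355/em 460. Tested at least twice in duplicate.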

[2] = target: T1, Protein deacetylase HDAC6 (Homo sapiens) (UniProt Q9UBN7); test: (§1) Irreversible inhibition of N-terminal GST tagged human recombinant HDAC6 (1 to 1215 residues) expressed in Sf9 insect cells using Z-Lys(Ac)-AMC as fluorogenic substrate at 6.5 uM preincubated for 1 hr followed by 100-fold dilution and substrate addition measured every 0.5 mins for 60 mins by microplate reader analysis
T1 sequence (whole entry): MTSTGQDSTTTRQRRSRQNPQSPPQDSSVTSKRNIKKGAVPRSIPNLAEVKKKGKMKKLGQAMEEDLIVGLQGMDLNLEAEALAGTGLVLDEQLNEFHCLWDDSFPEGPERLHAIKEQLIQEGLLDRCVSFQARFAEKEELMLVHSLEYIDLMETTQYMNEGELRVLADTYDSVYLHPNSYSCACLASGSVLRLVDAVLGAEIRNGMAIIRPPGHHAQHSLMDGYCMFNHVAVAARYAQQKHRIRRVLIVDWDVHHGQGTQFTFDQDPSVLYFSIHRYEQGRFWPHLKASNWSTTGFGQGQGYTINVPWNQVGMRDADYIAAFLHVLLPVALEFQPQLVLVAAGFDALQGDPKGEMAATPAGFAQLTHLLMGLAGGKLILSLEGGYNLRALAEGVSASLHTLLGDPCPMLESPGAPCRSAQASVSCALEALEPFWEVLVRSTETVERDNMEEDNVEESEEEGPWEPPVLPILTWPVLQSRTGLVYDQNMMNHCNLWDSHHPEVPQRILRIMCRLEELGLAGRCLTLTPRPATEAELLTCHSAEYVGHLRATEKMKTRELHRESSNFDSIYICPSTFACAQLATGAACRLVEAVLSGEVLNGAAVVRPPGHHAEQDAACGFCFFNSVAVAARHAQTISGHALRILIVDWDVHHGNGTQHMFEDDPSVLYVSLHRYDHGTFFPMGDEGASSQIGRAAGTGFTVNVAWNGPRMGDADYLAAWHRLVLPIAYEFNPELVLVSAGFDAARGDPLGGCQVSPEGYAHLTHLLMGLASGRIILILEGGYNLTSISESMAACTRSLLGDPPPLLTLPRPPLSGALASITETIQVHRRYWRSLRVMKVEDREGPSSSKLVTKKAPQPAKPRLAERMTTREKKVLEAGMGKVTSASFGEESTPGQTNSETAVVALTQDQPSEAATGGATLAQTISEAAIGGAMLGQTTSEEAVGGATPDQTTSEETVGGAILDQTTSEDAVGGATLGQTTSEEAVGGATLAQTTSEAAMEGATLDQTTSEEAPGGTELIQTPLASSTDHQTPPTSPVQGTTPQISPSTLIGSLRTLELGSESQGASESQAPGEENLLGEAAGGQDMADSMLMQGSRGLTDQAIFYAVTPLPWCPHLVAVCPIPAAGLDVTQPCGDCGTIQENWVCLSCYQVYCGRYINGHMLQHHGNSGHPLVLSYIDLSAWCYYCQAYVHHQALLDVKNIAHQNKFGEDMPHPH
Summary of the method: (§2)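 It was then diluted 100-fold in buffer or in inhibitor at the original concentration. Finals were 220 pg/μL enzyme, 93 μM ZMAL and 20 ng/μL trypsin. AMC release was read every 0.5 min for 60 min at 37 °C; triplicates.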

[3] = target: T1, Protein deacetylase HDAC6 (Homo sapiens); test: (§3) Binding affinity to N-terminal GST tagged human recombinant HDAC6 (1 to 1215 residues) expressed in Sf9 insect cells using Z-Lys(Ac)-AMC as fluorogenic substrate assessed as single step slow binding mechanism by measuring linear relationship between Kobs and inhibitor concentration measured every 0.5 mins for 45 mins
Summary of the method: (§4)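 Finals were 220 pg/μL enzyme, 93.0 μM ZMAL (5× KM; KM 19.27 μM) and 20 ng/μL trypsin. AMC read continuously (ex 360/em 460) at 37 °C. Curves fitted for kobs, then kobs vs [I] fitted; triplicates.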

[4] = target: T1, Protein deacetylase HDAC6 (Homo sapiens); test: as §1, with “2.5” for “6.5”; summary of the method: as §2
[5] = target: T1, Protein deacetylase HDAC6 (Homo sapiens); test: as §3, with “induced-fit” for “single step slow binding”, “hyperbolic” for “linear”; summary of the method: as §4

Histone deacetylase 2 (Homo sapiens), sequence (Q92769 whole entry, the tested form may be a part): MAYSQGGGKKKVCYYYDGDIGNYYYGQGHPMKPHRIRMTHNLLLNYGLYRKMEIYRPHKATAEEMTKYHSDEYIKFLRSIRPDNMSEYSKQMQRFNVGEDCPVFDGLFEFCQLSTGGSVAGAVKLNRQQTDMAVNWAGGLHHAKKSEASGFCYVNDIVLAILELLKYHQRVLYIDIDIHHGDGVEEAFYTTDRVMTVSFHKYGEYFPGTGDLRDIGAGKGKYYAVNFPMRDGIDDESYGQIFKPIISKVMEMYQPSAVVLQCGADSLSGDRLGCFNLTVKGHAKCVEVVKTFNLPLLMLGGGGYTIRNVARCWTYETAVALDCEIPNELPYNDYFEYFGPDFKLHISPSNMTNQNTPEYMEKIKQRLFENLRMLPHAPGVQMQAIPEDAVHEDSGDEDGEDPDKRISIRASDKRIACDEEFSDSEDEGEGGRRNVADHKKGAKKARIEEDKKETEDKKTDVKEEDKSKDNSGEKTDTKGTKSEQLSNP

Structure (SMILES) | inhibition [1] | inhibition [2] | Activity [3] | inhibition [4] | Activity [5]
FC(F)(F)c1nnc(-c2cnc(NCc3ccccc3)nc2)o1 | < 15% | inactive | Active | – | –
FC(F)c1nnc(-c2cnc(NCc3ccccc3)nc2)o1 | < 15% | – | – | Active | Active
